Results pooled from the literature.
Compare with care: the assays were run in different laboratories.
Target: Tyrosine-protein kinase TXK (TXK, Homo sapiens, UniProt P42681)
Residues used in one study (P42681 1-527): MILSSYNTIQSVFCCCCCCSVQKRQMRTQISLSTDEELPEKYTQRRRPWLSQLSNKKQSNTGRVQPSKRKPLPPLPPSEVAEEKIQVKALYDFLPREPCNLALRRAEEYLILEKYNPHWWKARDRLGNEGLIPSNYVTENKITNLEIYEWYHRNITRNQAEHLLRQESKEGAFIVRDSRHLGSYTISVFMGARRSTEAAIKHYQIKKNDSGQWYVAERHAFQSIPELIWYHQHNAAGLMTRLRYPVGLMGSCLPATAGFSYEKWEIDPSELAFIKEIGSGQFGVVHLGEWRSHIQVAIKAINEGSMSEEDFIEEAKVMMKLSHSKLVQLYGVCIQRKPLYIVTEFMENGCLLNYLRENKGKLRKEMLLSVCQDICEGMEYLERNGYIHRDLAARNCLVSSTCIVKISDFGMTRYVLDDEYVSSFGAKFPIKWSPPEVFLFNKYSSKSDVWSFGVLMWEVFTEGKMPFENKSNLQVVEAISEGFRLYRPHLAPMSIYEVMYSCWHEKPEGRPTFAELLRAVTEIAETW

Structure (SMILES)	assay	conditions	measurement	result
CC(C)(C)c1nc(-c2cccc(NS(=O)(=O)c3c(F)cccc3F)c2F)c(-c2ccnc(N)n2)s1	enzyme activity, inhibitor, radiometric	1 µM	remaining activity	88%
Cc1c(NC(=O)c2cc(C(N)=O)nc3cc(F)ccc23)c(C(F)(F)F)nn1Cc1ccc(C#N)cc1	binding, competition with immobilised ligand	1 µM	remaining binding	99%
Cc1ccc(C(=O)Nc2ccc(CN3CCN(C)CC3)c(C(F)(F)F)c2)cc1C#Cc1cnc2cccnn12	enzyme activity, inhibitor	23.5 nM	remaining activity	25%
O=C(NS(=O)(=O)c1ccc(NCC2CCOCC2)c([N+](=O)[O-])c1)c1ccc(N2CCN(Cc3ccc(C(F)(F)F)cc3-c3ccc(Cl)cc3)CC2)cc1Oc1cnc2[nH]ccc2c1	cell-free assay, competition with immobilised ligand	1 µM	remaining binding	94%
O=C(Nc1cnn(-c2csc(C(=O)NC3COC3)c2)c1)Nc1c(F)cccc1Cl	enzyme activity, inhibitor	5 µM	remaining activity	90.8%
O=C(N[C@H]1CCCCC/C=C\C2C[C@@]2(C(=O)O)NC(=O)[C@@H]2C[C@@H](Oc3ccncc3)CN2C1=O)OC1CCCC1 (stereo partly drawn)	binding, competition with immobilised ligand	1 µM	remaining binding	87%
N#CCCc1ccc2c(c1)-c1[nH]c3ccc([N+](=O)[O-])cc3c1CC(=O)N2	cell-free assay	0.5 µM	remaining signal	67.6%
CCOC(=O)c1cc2cc(-c3cc(C(=O)NCc4ccc(C(=O)O)cc4)nn3C)ccc2[nH]1	binding, competition with immobilised ligand	0.1 µM	remaining binding	90%
CCCS(=O)(=O)Nc1ccc(F)c(C(=O)c2c[nH]c3ncc(-c4ccc(Cl)cc4)cc23)c1F	enzyme activity, inhibitor	1 µM	inhibition	< 10%
Oc1ccc(-c2nc(-c3ccncc3)c(-c3ccc(F)cc3)[nH]2)cc1	cell-free assay	0.5 µM	remaining signal	78.5%
NS(=O)(=O)c1cc(NC(=O)Cc2ccccc2)ccc1Oc1cccc(Cl)c1	binding, competition with immobilised ligand	1 µM	remaining binding	92%
CC/C(=N\NC(=O)NCc1cccc(O)c1)c1ccc(O)c(C)c1O	enzyme activity, inhibitor	0.1 µM	inhibition	-0.3%
COc1cc(Cl)c(C(=O)N[C@@H](CN[C@H]2CC[C@@H](N)CC2)Cc2ccc(C#N)cc2)cc1-c1ccc(CN[C@H](C)c2ccc(C)cc2)o1	enzyme activity, inhibitor	1 µM	remaining activity	88%
Cc1ccc(C(=O)NCc2ccsc2)cc1C#Cc1cn(C(C)C)c2ncnc(N)c12	enzyme activity, inhibitor	1 µM	activity vs control	36%
O=C(NCc1ncc(C(F)(F)F)cc1Cl)c1ccc2c(c1)C1(CCS(=O)(=O)CC1)[C@@H](C1CC1)N2S(=O)(=O)c1ccc(F)cc1	binding, competition with immobilised ligand	1 µM	remaining binding	83%
Cc1cnc(NC2CCOCC2)nc1-n1cnc(C(=O)NC(CN)c2cc(F)cc(Cl)c2)c1 (stereo not drawn)	enzyme activity, inhibitor, radiometric	1 µM	remaining activity	102%
COc1cc2nccc(Oc3ccc(NC(=O)c4c5n(n(-c6ccc(F)cc6)c4=O)CCCC5)cc3)c2cc1OC	enzyme activity, inhibitor	0.1 µM	inhibition	-2%
COc1cc2ncnc(Nc3ccc(Oc4ccccc4)cc3C)c2cc1OC	enzyme activity, inhibitor	1 µM	inhibition	16%
